Measurements as given in ChEMBL document CHEMBL5303300, “EUbOPEN Chemogenomics Library - Multiplex” (2023).
Several values for one entry are separate records, joined by “and”; a condition that tells them apart may be missing. Equal values may be shown once.

Assays:
Type in all cases: toxicity, cell-based
HEK-293T = assay: Multiplex assay against HEK293T; conditions: human, number of replicates 2
How it was run: (§1)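 On a CQ1 microscope at 37°C and 5% CO2, live cells were imaged after compound addition. They had been stained at seeding with Hoechst33342, BioTracker Green Microtubule Cytoskeleton Dye, MitoTracker Red and Annexin V Alexa Fluor 680. CellPathfinder machine-learning gating assigned cells to Hoechst high-intensity objects or normal cells, normal cells to healthy, pyknosed or fragmented nuclei, and pyknosed cells to mitotic or apoptotic. Tubulin, mitochondrial-mass and membrane-permeability phenotypes are per cents of healthy-nucleus cells.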

U2OS = assay: Multiplex assay against U2OS; conditions: human, number of replicates 2; how it was run: as §1
Fibroblast = assay: Multiplex assay against human fibroblast; conditions: number of replicates 2; how it was run: as §1
[1] = 12 h, 1 µM, compound concentration 1 uM
[2] = 12 h, 10 µM, compound concentration 10 uM
[3] = 24 h, 1 µM, compound concentration 1 uM
[4] = 24 h, 10 µM, compound concentration 10 uM
[5] = 48 h, 1 µM, compound concentration 1 uM
[6] = 48 h, 10 µM, compound concentration 10 uM

CN1CCc2cc(Nc3ncc(C(F)(F)F)c(NCc4cc[nH]n4)n3)ccc2C1
Population Apoptotic (%) (HEK-293T; [1]): 85% and 72% | Population Fragmented Nuclei (%) (HEK-293T; [1]): 4% and 3% | Population Healthy Nuclei (%) (HEK-293T; [1]): 77% and 78% | Population Hoechst High Intensity Objects (%) (HEK-293T; [1]): 14% and 11% | Population Membrane Permeable-Phenotype (%) (HEK-293T; [1]): 1% | Population Mitochondria Different-Phenotype (%) (HEK-293T; [1]): 41% and 47% | Population Mitotic Cells (%) (HEK-293T; [1]): 14% and 27% | Population Normal (%) (HEK-293T; [1]): 85% and 88% | Population Pyknosed Nuclei (%) (HEK-293T; [1]): 17% | Population Tubulin-Different-Phenotype (%) (HEK-293T; [1]): 35% and 44% | Total Cell Count (HEK-293T; [1]): 280 and 291 | Population Apoptotic (%) (HEK-293T; [2]): 64% and 85% | Population Fragmented Nuclei (%) (HEK-293T; [2]): 5% | Population Healthy Nuclei (%) (HEK-293T; [2]): 89% | Population Hoechst High Intensity Objects (%) (HEK-293T; [2]): 10% and 13% | Population Membrane Permeable-Phenotype (%) (HEK-293T; [2]): 0% | Population Mitochondria Different-Phenotype (%) (HEK-293T; [2]): 38% and 43% | Population Mitotic Cells (%) (HEK-293T; [2]): 35% and 14% | Population Normal (%) (HEK-293T; [2]): 89% and 86% | Population Pyknosed Nuclei (%) (HEK-293T; [2]): 5% | Population Tubulin-Different-Phenotype (%) (HEK-293T; [2]): 66% and 70% | Total Cell Count (HEK-293T; [2]): 377 and 312 | Population Apoptotic (%) (HEK-293T; [3]): 83% and 72% | Population Fragmented Nuclei (%) (HEK-293T; [3]): 4% and 5% | Population Healthy Nuclei (%) (HEK-293T; [3]): 81% and 73% | Population Hoechst High Intensity Objects (%) (HEK-293T; [3]): 20% and 13% | Population Membrane Permeable-Phenotype (%) (HEK-293T; [3]): 0% | Population Mitochondria Different-Phenotype (%) (HEK-293T; [3]): 37% and 43% | Population Mitotic Cells (%) (HEK-293T; [3]): 16% and 27% | Population Normal (%) (HEK-293T; [3]): 79% and 86% | Population Pyknosed Nuclei (%) (HEK-293T; [3]): 14% and 20% | Population Tubulin-Different-Phenotype (%) (HEK-293T; [3]): 38% and 42% | Total Cell Count (HEK-293T; [3]): 267 and 261 | Population Apoptotic (%) (HEK-293T; [4]): 63% and 80% | Population Fragmented Nuclei (%) (HEK-293T; [4]): 5% and 4% | Population Healthy Nuclei (%) (HEK-293T; [4]): 87% | Population Hoechst High Intensity Objects (%) (HEK-293T; [4]): 11% and 13% | Population Membrane Permeable-Phenotype (%) (HEK-293T; [4]): 1% and 0% | Population Mitochondria Different-Phenotype (%) (HEK-293T; [4]): 58% and 60% | Population Mitotic Cells (%) (HEK-293T; [4]): 36% and 20% | Population Normal (%) (HEK-293T; [4]): 88% and 86% | Population Pyknosed Nuclei (%) (HEK-293T; [4]): 7% and 8% | Population Tubulin-Different-Phenotype (%) (HEK-293T; [4]): 73% and 71% | Total Cell Count (HEK-293T; [4]): 315 and 284 | Population Apoptotic (%) (HEK-293T; [5]): 80% and 72% | Population Fragmented Nuclei (%) (HEK-293T; [5]): 7% and 5% | Population Healthy Nuclei (%) (HEK-293T; [5]): 79% | Population Hoechst High Intensity Objects (%) (HEK-293T; [5]): 16% and 14% | Population Membrane Permeable-Phenotype (%) (HEK-293T; [5]): 1% | Population Mitochondria Different-Phenotype (%) (HEK-293T; [5]): 40% and 36% | Population Mitotic Cells (%) (HEK-293T; [5]): 19% and 27% | Population Normal (%) (HEK-293T; [5]): 83% and 85% | Population Pyknosed Nuclei (%) (HEK-293T; [5]): 13% and 15% | Population Tubulin-Different-Phenotype (%) (HEK-293T; [5]): 36% | Total Cell Count (HEK-293T; [5]): 285 and 307 | Population Apoptotic (%) (HEK-293T; [6]): 46% and 75% | Population Fragmented Nuclei (%) (HEK-293T; [6]): 3% and 4% | Population Healthy Nuclei (%) (HEK-293T; [6]): 84% and 82% | Population Hoechst High Intensity Objects (%) (HEK-293T; [6]): 14% and 18% | Population Membrane Permeable-Phenotype (%) (HEK-293T; [6]): 0% and 1% | Population Mitochondria Different-Phenotype (%) (HEK-293T; [6]): 65% and 67% | Population Mitotic Cells (%) (HEK-293T; [6]): 53% and 25% | Population Normal (%) (HEK-293T; [6]): 85% and 81% | Population Pyknosed Nuclei (%) (HEK-293T; [6]): 11% and 12% | Population Tubulin-Different-Phenotype (%) (HEK-293T; [6]): 71% and 72% | Total Cell Count (HEK-293T; [6]): 303 and 280 | Population Hoechst High Intensity Objects (%) (U2OS; [1]): 0% | Population Membrane Permeable-Phenotype (%) (U2OS; [1]): 0% and 4% | Population Mitochondria Different-Phenotype (%) (U2OS; [1]): 0% and 1% | Population Mitotic Cells (%) (U2OS; [1]): 0% and 12% | Population Normal (%) (U2OS; [1]): 100% | Population Healthy Nuclei (%) (U2OS; [2]): 33% and 57% | Population Hoechst High Intensity Objects (%) (U2OS; [2]): 0% | Population Membrane Permeable-Phenotype (%) (U2OS; [2]): 0% and 7% | Population Mitochondria Different-Phenotype (%) (U2OS; [2]): 0% and 5% | Population Normal (%) (U2OS; [2]): 100% | Population Pyknosed Nuclei (%) (U2OS; [2]): 16% and 27% | Population Tubulin-Different-Phenotype (%) (U2OS; [2]): 50% and 41% | Population Hoechst High Intensity Objects (%) (U2OS; [3]): 0% | Population Membrane Permeable-Phenotype (%) (U2OS; [3]): 0% and 6% | Population Mitochondria Different-Phenotype (%) (U2OS; [3]): 0% and 4% | Population Mitotic Cells (%) (U2OS; [3]): 0% and 8% | Population Normal (%) (U2OS; [3]): 100% and 99% | Population Apoptotic (%) (U2OS; [4]): 71% and 80% | Population Healthy Nuclei (%) (U2OS; [4]): 15% and 45% | Population Hoechst High Intensity Objects (%) (U2OS; [4]): 0% and 1% | Population Membrane Permeable-Phenotype (%) (U2OS; [4]): 20% and 15% | Population Mitochondria Different-Phenotype (%) (U2OS; [4]): 20% and 8% | Population Mitotic Cells (%) (U2OS; [4]): 28% and 19% | Population Normal (%) (U2OS; [4]): 100% and 98% | Population Pyknosed Nuclei (%) (U2OS; [4]): 21% and 42% | Population Tubulin-Different-Phenotype (%) (U2OS; [4]): 60% | Population Healthy Nuclei (%) (U2OS; [5]): 0% and 21% | Population Hoechst High Intensity Objects (%) (U2OS; [5]): 0% and 1% | Population Mitochondria Different-Phenotype (%) (U2OS; [5]): 0% and 22% | Population Mitotic Cells (%) (U2OS; [5]): 0% | Population Normal (%) (U2OS; [5]): 100% and 98% | Population Apoptotic (%) (U2OS; [6]): 93% and 88% | Population Healthy Nuclei (%) (U2OS; [6]): 16% and 15% | Population Hoechst High Intensity Objects (%) (U2OS; [6]): 1% and 0% | Population Mitotic Cells (%) (U2OS; [6]): 6% and 11% | Population Normal (%) (U2OS; [6]): 98% and 100% | Population Pyknosed Nuclei (%) (U2OS; [6]): 68% and 23% | Population Tubulin-Different-Phenotype (%) (U2OS; [6]): 80% and 66% | Population Apoptotic (%) (Fibroblast; [1]): 63% and 62% | Population Fragmented Nuclei (%) (Fibroblast; [1]): 7% and 19% | Population Healthy Nuclei (%) (Fibroblast; [1]): 63% and 58% | Population Hoechst High Intensity Objects (%) (Fibroblast; [1]): 0% | Population Membrane Permeable-Phenotype (%) (Fibroblast; [1]): 3% and 6% | Population Mitochondria Different-Phenotype (%) (Fibroblast; [1]): 0% and 1% | Population Mitotic Cells (%) (Fibroblast; [1]): 36% and 37% | Population Normal (%) (Fibroblast; [1]): 100% | Population Pyknosed Nuclei (%) (Fibroblast; [1]): 28% and 22% | Population Tubulin-Different-Phenotype (%) (Fibroblast; [1]): 1% and 4% | Total Cell Count (Fibroblast; [1]): 133 and 168 | Population Apoptotic (%) (Fibroblast; [2]): 70% and 60% | Population Fragmented Nuclei (%) (Fibroblast; [2]): 19% and 24% | Population Healthy Nuclei (%) (Fibroblast; [2]): 60% and 63% | Population Hoechst High Intensity Objects (%) (Fibroblast; [2]): 0% | Population Membrane Permeable-Phenotype (%) (Fibroblast; [2]): 9% and 11% | Population Mitochondria Different-Phenotype (%) (Fibroblast; [2]): 1% | Population Mitotic Cells (%) (Fibroblast; [2]): 29% and 40% | Population Normal (%) (Fibroblast; [2]): 100% | Population Pyknosed Nuclei (%) (Fibroblast; [2]): 20% and 11% | Population Tubulin-Different-Phenotype (%) (Fibroblast; [2]): 16% and 18% | Total Cell Count (Fibroblast; [2]): 180 and 262 | Population Apoptotic (%) (Fibroblast; [3]): 84% and 80% | Population Fragmented Nuclei (%) (Fibroblast; [3]): 15% | Population Healthy Nuclei (%) (Fibroblast; [3]): 40% and 50% | Population Hoechst High Intensity Objects (%) (Fibroblast; [3]): 0% | Population Membrane Permeable-Phenotype (%) (Fibroblast; [3]): 3% and 12% | Population Mitochondria Different-Phenotype (%) (Fibroblast; [3]): 0% | Population Mitotic Cells (%) (Fibroblast; [3]): 15% and 20% | Population Normal (%) (Fibroblast; [3]): 100% and 99% | Population Pyknosed Nuclei (%) (Fibroblast; [3]): 43% and 34% | Population Tubulin-Different-Phenotype (%) (Fibroblast; [3]): 3% | Total Cell Count (Fibroblast; [3]): 133 and 161 | Population Apoptotic (%) (Fibroblast; [4]): 61% and 84% | Population Fragmented Nuclei (%) (Fibroblast; [4]): 26% and 20% | Population Healthy Nuclei (%) (Fibroblast; [4]): 56% and 61% | Population Hoechst High Intensity Objects (%) (Fibroblast; [4]): 0% | Population Membrane Permeable-Phenotype (%) (Fibroblast; [4]): 9% and 12% | Population Mitochondria Different-Phenotype (%) (Fibroblast; [4]): 3% and 1% | Population Mitotic Cells (%) (Fibroblast; [4]): 38% and 15% | Population Normal (%) (Fibroblast; [4]): 100% and 99% | Population Pyknosed Nuclei (%) (Fibroblast; [4]): 16% and 17% | Population Tubulin-Different-Phenotype (%) (Fibroblast; [4]): 17% and 19% | Total Cell Count (Fibroblast; [4]): 185 and 253 | Population Apoptotic (%) (Fibroblast; [5]): 88% and 72% | Population Fragmented Nuclei (%) (Fibroblast; [5]): 24% and 15% | Population Healthy Nuclei (%) (Fibroblast; [5]): 40% and 67% | Population Hoechst High Intensity Objects (%) (Fibroblast; [5]): 0% | Population Membrane Permeable-Phenotype (%) (Fibroblast; [5]): 8% and 14% | Population Mitochondria Different-Phenotype (%) (Fibroblast; [5]): 0% | Population Mitotic Cells (%) (Fibroblast; [5]): 11% and 27% | Population Normal (%) (Fibroblast; [5]): 100% and 99% | Population Pyknosed Nuclei (%) (Fibroblast; [5]): 35% and 16% | Population Tubulin-Different-Phenotype (%) (Fibroblast; [5]): 10% and 12% | Total Cell Count (Fibroblast; [5]): 122 and 133 | Population Apoptotic (%) (Fibroblast; [6]): 65% and 59% | Population Fragmented Nuclei (%) (Fibroblast; [6]): 26% and 22% | Population Healthy Nuclei (%) (Fibroblast; [6]): 51% and 57% | Population Hoechst High Intensity Objects (%) (Fibroblast; [6]): 0% | Population Membrane Permeable-Phenotype (%) (Fibroblast; [6]): 5% and 9% | Population Mitochondria Different-Phenotype (%) (Fibroblast; [6]): 1% and 0% | Population Mitotic Cells (%) (Fibroblast; [6]): 34% and 40% | Population Normal (%) (Fibroblast; [6]): 100% | Population Pyknosed Nuclei (%) (Fibroblast; [6]): 22% and 19% | Population Tubulin-Different-Phenotype (%) (Fibroblast; [6]): 14% and 19% | Total Cell Count (Fibroblast; [6]): 184 and 251
